Measurements: ChEMBL document CHEMBL1134785, “Synthesis and biological evaluation of prostaglandin-F alkylphosphinic acid derivatives as bone anabolic agents for the treatment of osteoporosis” (J Med Chem, 2001)
Values belong to the molecule of their own block, whether it stands above or below them.

Columns and labels:
[1] = Dissociation constant was determined; type: physicochemical
[2] = biological target: T1, Prostaglandin F2-alpha receptor (Homo sapiens, UniProt P43088); test: In vitro binding at FP human prostaglandin receptor using [3H]PGF-2 alpha as radioligand
T1 sequence (P43088 whole entry): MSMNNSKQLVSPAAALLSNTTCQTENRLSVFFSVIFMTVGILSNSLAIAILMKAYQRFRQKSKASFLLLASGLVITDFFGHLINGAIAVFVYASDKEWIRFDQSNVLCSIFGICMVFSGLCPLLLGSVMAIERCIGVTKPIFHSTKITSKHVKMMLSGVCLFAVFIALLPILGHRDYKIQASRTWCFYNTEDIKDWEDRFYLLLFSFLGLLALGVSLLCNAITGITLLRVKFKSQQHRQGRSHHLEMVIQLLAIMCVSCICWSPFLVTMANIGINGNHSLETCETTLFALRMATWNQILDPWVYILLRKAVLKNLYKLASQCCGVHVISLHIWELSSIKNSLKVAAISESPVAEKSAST
How it was run: (§1)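 COS-7 cells transiently transfected with hFP plasmid and harvested 48 h later. Membranes from nitrogen cavitation and 100000g spin, taken up at 1 mg protein/mL in TME buffer pH 6.0. Each well held 100 μg membrane, 5 nM [3H]PGF2α and competitor, n=3, 1 h at 23 °C. Bound label collected by GF/B filtration, washed in TME, scintillation counted.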

[3] = biological target: Prostaglandin E2 receptor EP4 subtype (Homo sapiens, UniProt P35408); test: In vitro binding at EP4 human prostaglandin receptor using [3H]PGE-2 as radioligand
Chain of Prostaglandin E2 receptor EP4 subtype (P35408 whole entry): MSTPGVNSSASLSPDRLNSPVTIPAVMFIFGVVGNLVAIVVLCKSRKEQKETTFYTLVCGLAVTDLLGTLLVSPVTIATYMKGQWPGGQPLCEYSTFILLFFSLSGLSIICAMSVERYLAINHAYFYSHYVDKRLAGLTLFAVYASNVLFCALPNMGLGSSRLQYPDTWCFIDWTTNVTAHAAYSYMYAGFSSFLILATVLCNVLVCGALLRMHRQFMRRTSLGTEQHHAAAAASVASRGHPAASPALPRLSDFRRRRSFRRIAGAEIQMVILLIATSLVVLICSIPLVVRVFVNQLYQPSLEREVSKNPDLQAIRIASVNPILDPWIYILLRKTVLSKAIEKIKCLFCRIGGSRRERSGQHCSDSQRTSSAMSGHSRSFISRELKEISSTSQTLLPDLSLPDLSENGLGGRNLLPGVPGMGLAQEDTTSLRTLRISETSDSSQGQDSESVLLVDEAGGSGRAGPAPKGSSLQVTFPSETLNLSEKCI
How it was run: (§2)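 Receptors stably expressed in CHO cells, collected 4-5 days after seeding. Membranes made by lysis (Tris, EDTA, protease inhibitors) and 100000g pellet, then resuspended at 1 mg protein/mL in TME. Radioligands at 5 nM: [3H]PGE2 for EP2/EP3/EP4, [3H]Iloprost for IP, [3H]SQ-29548 for TP. Competition binding with filtration and counting.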

Thromboxane A2 receptor [4] = biological target: T2, Thromboxane A2 receptor (Homo sapiens, UniProt P21731); test: In vitro binding at TP human prostaglandin receptor using [3H]SQ-29,548 as radioligand; how it was run: as §2
T2 sequence (P21731 whole entry): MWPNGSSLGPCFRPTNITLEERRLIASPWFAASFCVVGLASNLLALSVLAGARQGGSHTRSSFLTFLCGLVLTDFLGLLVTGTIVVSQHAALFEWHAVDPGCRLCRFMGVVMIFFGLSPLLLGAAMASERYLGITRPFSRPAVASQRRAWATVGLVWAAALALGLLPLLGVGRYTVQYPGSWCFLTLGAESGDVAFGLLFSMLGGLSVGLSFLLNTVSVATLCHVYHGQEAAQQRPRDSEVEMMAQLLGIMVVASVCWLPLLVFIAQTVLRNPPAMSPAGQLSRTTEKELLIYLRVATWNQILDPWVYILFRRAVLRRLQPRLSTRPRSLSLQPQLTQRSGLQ

[5] = biological target: T3, Prostaglandin D2 receptor (Homo sapiens, UniProt Q13258); test: In vitro binding at DP human prostaglandin receptor using [3H]- PGD-2 as radioligand
T3 sequence (Q13258 whole entry): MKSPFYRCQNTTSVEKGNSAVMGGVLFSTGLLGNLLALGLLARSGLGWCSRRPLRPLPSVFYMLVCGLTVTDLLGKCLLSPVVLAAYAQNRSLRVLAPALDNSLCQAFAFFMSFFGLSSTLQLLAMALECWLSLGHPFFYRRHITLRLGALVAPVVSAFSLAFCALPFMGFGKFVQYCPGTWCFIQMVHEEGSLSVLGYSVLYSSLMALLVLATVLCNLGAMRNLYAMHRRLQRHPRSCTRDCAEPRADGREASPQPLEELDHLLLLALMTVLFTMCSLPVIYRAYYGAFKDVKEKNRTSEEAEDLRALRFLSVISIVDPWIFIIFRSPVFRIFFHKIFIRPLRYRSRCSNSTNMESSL
How it was run: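 hDP stably expressed in HEK-293 cells, collected 4-5 days after seeding. Membranes made by lysis and 100000g spin, then taken up at 1 mg protein/mL in TME buffer at pH 7.4. Competition binding used 5 nM [3H]PGD2, read by filtration and scintillation counting.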

Prostacyclin receptor = Prostacyclin receptor (Homo sapiens, UniProt P43119); test: In vitro binding at prostanoid IP receptor using [3H]iloprost as radioligand; how it was run: as §2
Chain of Prostacyclin receptor (P43119 whole entry): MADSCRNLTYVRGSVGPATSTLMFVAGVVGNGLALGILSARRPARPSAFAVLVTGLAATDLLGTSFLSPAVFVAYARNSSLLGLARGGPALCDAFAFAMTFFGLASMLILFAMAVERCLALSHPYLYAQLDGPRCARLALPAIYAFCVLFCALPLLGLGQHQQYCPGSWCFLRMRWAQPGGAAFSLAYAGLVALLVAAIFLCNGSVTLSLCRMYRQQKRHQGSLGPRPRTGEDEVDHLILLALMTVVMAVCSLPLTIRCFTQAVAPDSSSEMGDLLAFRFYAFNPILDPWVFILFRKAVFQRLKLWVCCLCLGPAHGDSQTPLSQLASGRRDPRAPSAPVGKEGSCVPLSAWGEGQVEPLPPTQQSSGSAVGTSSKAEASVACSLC

[6] = biological target: T4, Prostaglandin E2 receptor EP1 subtype (Homo sapiens, UniProt P34995); test: In vitro binding at EP1 human prostaglandin receptor using [3H]PGE-2 as radioligand
T4 sequence (P34995 whole entry): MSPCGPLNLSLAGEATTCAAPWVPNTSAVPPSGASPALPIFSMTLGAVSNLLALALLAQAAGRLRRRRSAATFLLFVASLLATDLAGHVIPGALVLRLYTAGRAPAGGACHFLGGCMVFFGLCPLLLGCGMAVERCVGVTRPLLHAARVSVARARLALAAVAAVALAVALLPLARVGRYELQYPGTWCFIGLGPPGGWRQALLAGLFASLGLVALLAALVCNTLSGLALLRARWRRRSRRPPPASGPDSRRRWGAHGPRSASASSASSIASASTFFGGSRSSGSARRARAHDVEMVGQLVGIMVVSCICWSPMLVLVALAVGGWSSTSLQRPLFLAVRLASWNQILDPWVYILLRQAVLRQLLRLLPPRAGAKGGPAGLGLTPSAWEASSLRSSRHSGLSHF
How it was run: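 hEP1 transiently expressed in COS-7 cells by the hFP transfection and membrane protocol, with membranes in TME buffer pH 6.0. Competition binding used 5 nM [3H]PGE2, 1 h at 23 °C, filtration and scintillation counting.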

[7] = biological target: Prostaglandin E2 receptor EP2 subtype (Homo sapiens, UniProt P43116); test: In vitro binding at EP2 human prostaglandin receptor using [3H]PGE-2 as radioligand; how it was run: as §2
Chain of Prostaglandin E2 receptor EP2 subtype (P43116 whole entry): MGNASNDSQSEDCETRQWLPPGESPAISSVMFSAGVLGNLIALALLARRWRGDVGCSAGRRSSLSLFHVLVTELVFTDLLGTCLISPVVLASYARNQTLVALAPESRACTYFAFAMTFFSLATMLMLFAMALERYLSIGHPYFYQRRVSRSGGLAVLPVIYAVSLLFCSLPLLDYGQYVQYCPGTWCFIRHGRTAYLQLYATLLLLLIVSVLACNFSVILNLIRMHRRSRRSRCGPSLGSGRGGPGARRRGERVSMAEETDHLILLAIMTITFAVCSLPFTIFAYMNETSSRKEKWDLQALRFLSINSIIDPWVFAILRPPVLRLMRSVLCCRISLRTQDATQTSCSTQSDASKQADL

[8] = biological target: T5, Prostaglandin E2 receptor EP3 subtype (Homo sapiens, UniProt P43115); test: In vitro binding at EP3 human prostaglandin receptor using [3H]PGE-2 as radioligand; how it was run: as §2
T5 sequence (P43115 whole entry): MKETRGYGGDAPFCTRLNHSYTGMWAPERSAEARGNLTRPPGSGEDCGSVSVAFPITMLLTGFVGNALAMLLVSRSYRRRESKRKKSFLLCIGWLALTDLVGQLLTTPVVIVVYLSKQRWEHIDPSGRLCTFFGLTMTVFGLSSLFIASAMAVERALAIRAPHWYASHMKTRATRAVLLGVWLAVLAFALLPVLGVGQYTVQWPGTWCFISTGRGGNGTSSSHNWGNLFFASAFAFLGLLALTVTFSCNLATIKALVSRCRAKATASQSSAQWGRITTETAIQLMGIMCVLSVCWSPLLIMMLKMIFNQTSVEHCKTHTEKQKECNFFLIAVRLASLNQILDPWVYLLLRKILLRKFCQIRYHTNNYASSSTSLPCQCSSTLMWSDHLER

[9] = biological target: T5, Prostaglandin E2 receptor EP3 subtype; test: Functional activity in RAT-1 cells, transiently transfected with human prostaglandin EP3 receptor; type: cell-based
How it was run: (§3)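 RAT-1 cells transiently transfected with the human receptor, carrying a stably transfected, constitutively expressed β-galactosidase reporter gene. EC50 read after timed hydrolysis of a galactosidase pseudosubstrate.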

Thromboxane A2 receptor [10] = biological target: T2, Thromboxane A2 receptor; test: Functional activity in RAT-1 cells, transiently transfected with human prostaglandin TP receptor; type: cell-based; how it was run: as §3
[11] = biological target: T4, Prostaglandin E2 receptor EP1 subtype; test: Functional activity in RAT-1 cells, transiently transfected with human prostaglandin EP1 receptor; type: cell-based; how it was run: as §3
[12] = biological target: T1, Prostaglandin F2-alpha receptor; test: In vitro binding at FP human prostaglandin receptor using [3H]- PGF-2 alpha as radioligand; how it was run: as §1
Rattus norvegicus [13] = test: Mineral apposition measured Histomorphometrically after a dose of 3 ug/kg in proximal tibial metaphysis
Rattus norvegicus [14] = test: Mineral surface/bone surface measured Histomorphometrically after a dose of 250 ug/kg in proximal tibial metaphysis; type: functional
Rattus norvegicus [15] = test: Bone Volume /Tissue Volume (%)measured Histomorphometrically after a dose of 250 ug/kg in proximal tibial metaphysis; type: functional
Rattus norvegicus [16] = test: Mineralizing apposition measured Histomorphometrically after a dose of 250 ug/kg in Tibial Diaphysis; type: functional
Rattus norvegicus [17] = test: Derived trabecular thickness measured using micro Computed Tomography(CT) after a dose of 250 ug/kg in Vertebral Bone; type: functional, Trabecula
Rattus norvegicus [18] = test: Marrow area measured Histomorphometrically after a dose of 250 ug/kg in Tibial Diaphysis; type: functional
Rattus norvegicus [19] = test: Tissue area measured Histomorphometrically after a dose of 250 ug/kg in Tibial Diaphysis; type: functional
Rattus norvegicus [20] = test: Directly measured thickness measured using micro Computed Tomography(CT) after a dose of 250 ug/kg in Vertebral Bone; type: functional
Rattus norvegicus [21] = test: Endosteal mineralizing surface measured Histomorphometrically after a does of 250 ug/kg in Tibial Diaphysis; type: functional
Rattus norvegicus [22] = test: Endosteal eroded surface measured Histomorphometrically after a dose of 250 ug/kg in Tibial Diaphysis; type: functional
Rattus norvegicus [23] = test: Bone Volume /Tissue Volume (%)measured using micro Computed Tomography(CT) after a dose of 250 ug/kg in Vertebral Bone; type: functional
Rattus norvegicus [24] = test: Derived trabecular no measured using micro Computed Tomography(CT) after a dose of 6000 ug/kg in Vertebral Bone; type: functional, Trabecula
How it was run: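 Micro-CT of the fifth lumbar vertebra, measuring cancellous bone volume and architecture. Rats were 6 months old, OVX 60 days before treatment, then dosed daily for 60 days. Test-agent doses were 10–3000 µg/kg, given as a once-daily subcutaneous injection; 6 mg/kg/day was given to the positive-control group. Groups were compared with vehicle by ANOVA plus LSD test.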

Rattus norvegicus [25] = test: Bone Formation rate/tissue vol measured Histomorphometrically after a does of 250 ug/kg in proximal tibial metaphysis; type: functional
Rattus norvegicus [26] = test: Mineral apposition measured Histomorphometrically after a dose of 250 ug/kg in proximal tibial metaphysis; type: functional
Rattus norvegicus [27] = test: Trabecular thickness measured Histomorphometrically after a dose of 250 ug/kg in proximal tibial metaphysis; type: functional, Trabecula
Rattus norvegicus [28] = test: Trabecular no measured Histomorphometrically after a dose of 250 ug/kg in proximal tibial metaphysis; type: functional, Trabecula
Rattus norvegicus [29] = test: Connectivity density measured using micro Computed Tomography(CT) after a dose of 250 ug/kg in Vertebral Bone; type: functional
Rattus norvegicus [30] = test: Periosteal mineralizing surface measured Histomorphometrically after a does of 250 ug/kg in Tibial Diaphysis; type: functional
Rattus norvegicus [31] = test: Bone Formation rate/bone measured Histomorphometrically after a dose of 250 ug/kg in proximal tibial metaphysis; type: functional

Compound: CCCCC[C@H](O)/C=C/[C@@H]1[C@@H](C/C=C\CCC[PH](=O)O)[C@@H](O)C[C@H]1O
IC50 [3]: > 10000 nM | IC50 (Thromboxane A2 receptor [4]): > 10000 nM | IC50 [5]: > 10000 nM | pKa [1]: 3.39 | IC50 (Prostacyclin receptor): > 10000 nM | IC50 [6]: > 10000 nM | IC50 [7]: > 10000 nM | IC50 [8]: > 10000 nM | IC50 [2]: 114 nM

Compound: O=C(O)CCC/C=C\C[C@@H]1[C@@H](/C=C/[C@@H](O)COc2ccccc2)[C@H](O)C[C@@H]1O
EC50 [9]: 186 nM | EC50 (Thromboxane A2 receptor [10]): 510 nM | EC50 [11]: 38 nM | pKa [1]: 4.77 | IC50 [2]: 2 nM

Compound: NCCCC(O)(P(=O)(O)O)P(=O)(O)O [ALENDRONIC ACID]
Mineral apposition rate (Rattus norvegicus [13]): 0.63 µm/day

Compound: O=C(O)CCC/C=C\CC1C(O)CC(O)C1/C=C/C(O)COc1cccc(Cl)c1 (centres undefined) [CLOPROSTENOL]
Activity (Rattus norvegicus [14]): 22.99% | Activity (Rattus norvegicus [15]): 9.5% | Mineralizing apposition rate (Rattus norvegicus [16]): 1.6 µm/day | Derived trabecular thickness (Rattus norvegicus [17]): 85.8 µm | Marrow area (Rattus norvegicus [18]): 0.7 mm | Tissue area (Rattus norvegicus [19]): 4.78 mm | Directly measured thickness (Rattus norvegicus [20]): 138 µm | Endosteal mineralizing surface (Rattus norvegicus [21]): 55.18% | Endosteal eroded surface (Rattus norvegicus [22]): 2.22% | Activity (Rattus norvegicus [23]): 42.04% | Derived trabecular number (Rattus norvegicus [24]): 4.6 mM⁻¹ | Activity (Rattus norvegicus [25]): 26.44% | Mineral apposition rate (Rattus norvegicus [26]): 1.09 µm/day | Trabecular thickness (Rattus norvegicus [27]): 53.9 | Trabecular no. (Rattus norvegicus [28]): 1.77 | Connectivity density (Rattus norvegicus [29]): 61.13 mm**-3 | Periosteal mineralizing surface (Rattus norvegicus [30]): 9.91% | Activity (Rattus norvegicus [31]): 286.86%

Compound: CCCCC[C@H](O)/C=C/[C@@H]1[C@@H](C/C=C\CCCC(=O)O)[C@@H](O)C[C@H]1O [DINOPROST]
IC50 (Thromboxane A2 receptor [4]): > 10000 nM | pKa [1]: 4.77 | IC50 (Prostacyclin receptor): > 10000 nM | IC50 [6]: 220 nM | IC50 [7]: > 10000 nM | IC50 [8]: 110 nM

Results, then the molecule that gave them:

pKa [1]: 3.36 | IC50 [2]: 6700 nM
Compound: CCCCC[C@H](O)/C=C/[C@@H]1[C@@H](C/C=C\CCCP(=O)(O)CCCC)[C@@H](O)C[C@H]1O

pKa [1]: 3.24 | IC50 [2]: 4100 nM
Compound: CCCCC[C@H](O)/C=C/[C@@H]1[C@@H](C/C=C\CCCP(=O)(O)CC)[C@@H](O)C[C@H]1O

pKa [1]: 2.36 | IC50 [12]: > 10000 nM
Compound: CCCCC[C@H](O)/C=C/[C@@H]1[C@@H](C/C=C\CCCP(=O)(O)OCC)[C@@H](O)C[C@H]1O

pKa [1]: 2.38 | IC50 [12]: 1000 nM
Compound: CCCCC[C@H](O)/C=C/[C@@H]1[C@@H](C/C=C\CCCP(=O)(O)O)[C@@H](O)C[C@H]1O

pKa [1]: 3.1 | IC50 [2]: 311 nM
Compound: CCCCC[C@H](O)/C=C/[C@@H]1[C@@H](C/C=C\CCCP(C)(=O)O)[C@@H](O)C[C@H]1O
